Measured values: ChEMBL document CHEMBL2424622, “Development of amino-pyrimidine inhibitors of c-Jun N-terminal kinase (JNK): kinase profiling guided optimization of a 1,2,3-benzotriazole lead” (Bioorg Med Chem Lett, 2013)
Each block holds one compound with its values, some of them ahead of it.

How the values were obtained:
[1] = target: Serine/threonine-protein kinase 25 (Homo sapiens) (UniProt O00506); experiment: Competitive binding affinity to STK25 (unknown origin) at 10 uM in presence of ATP relative to control
[2] = target: Activin receptor type-2B (Homo sapiens) (UniProt Q13705); experiment: Competitive binding affinity to ACVR2B (unknown origin) at 10 uM in presence of ATP relative to control
Chain of Activin receptor type-2B (Homo sapiens) (Q13705 whole entry, the tested form may be a part): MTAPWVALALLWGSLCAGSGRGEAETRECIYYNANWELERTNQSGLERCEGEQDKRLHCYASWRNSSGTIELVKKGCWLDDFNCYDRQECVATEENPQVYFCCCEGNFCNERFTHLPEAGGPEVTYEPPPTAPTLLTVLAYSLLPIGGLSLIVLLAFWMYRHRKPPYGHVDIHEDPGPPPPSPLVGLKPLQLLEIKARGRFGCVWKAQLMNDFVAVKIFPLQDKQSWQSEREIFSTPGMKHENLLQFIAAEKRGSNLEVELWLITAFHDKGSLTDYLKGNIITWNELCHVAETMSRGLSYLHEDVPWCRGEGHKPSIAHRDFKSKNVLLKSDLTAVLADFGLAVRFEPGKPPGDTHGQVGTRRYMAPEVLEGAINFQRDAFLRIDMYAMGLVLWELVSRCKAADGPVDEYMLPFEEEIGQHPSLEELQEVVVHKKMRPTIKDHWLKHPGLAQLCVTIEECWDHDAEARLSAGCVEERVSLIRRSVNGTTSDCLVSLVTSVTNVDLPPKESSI

LIM domain kinase 2 = LIM domain kinase 2 (Homo sapiens, UniProt P53671); experiment: Competitive binding affinity to LIMK2 (unknown origin) at 10 uM in presence of ATP relative to control
Chain of LIM domain kinase 2 (P53671 whole entry, looked up, the tested form may be a part): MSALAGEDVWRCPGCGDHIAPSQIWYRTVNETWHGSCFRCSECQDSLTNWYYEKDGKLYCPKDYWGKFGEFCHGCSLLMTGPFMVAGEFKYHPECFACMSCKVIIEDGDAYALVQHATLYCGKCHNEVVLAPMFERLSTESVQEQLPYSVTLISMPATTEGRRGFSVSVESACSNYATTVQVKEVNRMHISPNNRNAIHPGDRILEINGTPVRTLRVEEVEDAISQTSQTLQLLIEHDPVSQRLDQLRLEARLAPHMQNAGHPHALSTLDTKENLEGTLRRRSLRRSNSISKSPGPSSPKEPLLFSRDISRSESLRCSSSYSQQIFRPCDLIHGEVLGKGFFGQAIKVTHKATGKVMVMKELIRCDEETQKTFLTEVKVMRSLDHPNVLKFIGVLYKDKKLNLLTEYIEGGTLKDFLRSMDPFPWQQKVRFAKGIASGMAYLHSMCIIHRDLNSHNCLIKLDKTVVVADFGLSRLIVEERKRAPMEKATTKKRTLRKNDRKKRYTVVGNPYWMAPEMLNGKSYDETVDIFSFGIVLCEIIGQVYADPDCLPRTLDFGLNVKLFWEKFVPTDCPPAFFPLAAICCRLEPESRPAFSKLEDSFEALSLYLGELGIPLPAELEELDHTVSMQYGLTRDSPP
Outline: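 In vitro ATP-site competition binding assay, part of profiling against a diverse panel of 128 kinases. Each compound was tested at a single concentration of 10 µM. Kinome selectivity was summarized as S15 selectivity scores.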

[3] = target: Serine/threonine-protein kinase 10 (Homo sapiens) (UniProt O94804); experiment: Competitive binding affinity to STK10 (unknown origin) at 10 uM in presence of ATP relative to control
Chain of Serine/threonine-protein kinase 10 (Homo sapiens) (O94804 whole entry, looked up): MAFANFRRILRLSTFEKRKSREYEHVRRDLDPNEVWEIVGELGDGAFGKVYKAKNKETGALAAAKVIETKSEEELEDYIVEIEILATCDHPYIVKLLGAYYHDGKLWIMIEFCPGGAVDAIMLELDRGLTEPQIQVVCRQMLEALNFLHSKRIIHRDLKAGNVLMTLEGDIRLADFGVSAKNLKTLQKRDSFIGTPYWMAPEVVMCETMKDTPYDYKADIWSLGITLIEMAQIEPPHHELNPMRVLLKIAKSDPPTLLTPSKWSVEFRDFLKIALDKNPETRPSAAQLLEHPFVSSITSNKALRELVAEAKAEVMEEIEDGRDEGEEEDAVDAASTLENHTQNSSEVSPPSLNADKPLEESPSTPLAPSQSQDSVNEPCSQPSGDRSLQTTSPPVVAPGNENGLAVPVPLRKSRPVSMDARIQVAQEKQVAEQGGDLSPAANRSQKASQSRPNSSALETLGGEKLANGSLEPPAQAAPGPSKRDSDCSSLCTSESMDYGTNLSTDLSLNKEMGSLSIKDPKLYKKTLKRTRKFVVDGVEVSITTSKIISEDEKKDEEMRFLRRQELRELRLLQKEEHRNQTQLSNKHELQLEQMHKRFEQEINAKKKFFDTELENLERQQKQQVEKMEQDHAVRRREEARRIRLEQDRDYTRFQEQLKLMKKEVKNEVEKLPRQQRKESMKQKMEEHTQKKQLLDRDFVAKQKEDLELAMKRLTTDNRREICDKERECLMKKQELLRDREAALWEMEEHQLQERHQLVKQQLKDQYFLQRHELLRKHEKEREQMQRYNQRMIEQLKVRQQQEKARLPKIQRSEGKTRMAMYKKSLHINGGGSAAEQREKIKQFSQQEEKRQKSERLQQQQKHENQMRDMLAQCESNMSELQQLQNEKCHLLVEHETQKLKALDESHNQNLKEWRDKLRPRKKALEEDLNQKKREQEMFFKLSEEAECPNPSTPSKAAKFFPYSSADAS

[4] = target: Activated CDC42 kinase 1 (Homo sapiens) (UniProt Q07912); experiment: Competitive binding affinity to ACK1 (unknown origin) at 10 uM in presence of ATP relative to control
Chain of Activated CDC42 kinase 1 (Homo sapiens) (Q07912 whole entry, looked up): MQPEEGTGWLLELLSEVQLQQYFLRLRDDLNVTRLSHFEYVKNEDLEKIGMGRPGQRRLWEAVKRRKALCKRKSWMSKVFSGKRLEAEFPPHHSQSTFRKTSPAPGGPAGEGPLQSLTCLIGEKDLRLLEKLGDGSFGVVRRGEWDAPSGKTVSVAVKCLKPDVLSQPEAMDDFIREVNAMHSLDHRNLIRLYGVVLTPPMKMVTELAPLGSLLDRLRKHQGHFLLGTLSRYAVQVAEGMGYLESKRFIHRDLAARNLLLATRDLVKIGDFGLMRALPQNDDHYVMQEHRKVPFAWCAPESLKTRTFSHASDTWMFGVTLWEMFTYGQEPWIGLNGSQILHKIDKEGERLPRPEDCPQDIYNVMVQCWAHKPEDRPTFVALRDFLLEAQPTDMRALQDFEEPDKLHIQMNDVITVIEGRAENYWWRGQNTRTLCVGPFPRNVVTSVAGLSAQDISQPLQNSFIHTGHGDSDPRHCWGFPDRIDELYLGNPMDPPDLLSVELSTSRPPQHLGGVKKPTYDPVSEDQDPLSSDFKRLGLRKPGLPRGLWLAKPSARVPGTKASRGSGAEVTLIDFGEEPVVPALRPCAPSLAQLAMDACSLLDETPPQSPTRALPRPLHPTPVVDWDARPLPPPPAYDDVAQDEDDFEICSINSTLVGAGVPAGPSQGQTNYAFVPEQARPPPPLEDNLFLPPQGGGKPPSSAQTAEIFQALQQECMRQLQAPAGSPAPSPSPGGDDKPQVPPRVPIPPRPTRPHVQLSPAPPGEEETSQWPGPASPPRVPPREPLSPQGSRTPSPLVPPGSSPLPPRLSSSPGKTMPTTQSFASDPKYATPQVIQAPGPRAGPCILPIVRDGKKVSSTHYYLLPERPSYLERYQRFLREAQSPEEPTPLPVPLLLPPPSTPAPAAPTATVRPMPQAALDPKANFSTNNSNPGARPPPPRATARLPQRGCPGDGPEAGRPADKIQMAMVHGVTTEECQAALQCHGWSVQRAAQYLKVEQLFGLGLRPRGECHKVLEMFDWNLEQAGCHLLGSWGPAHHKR

[5] = target: T1, Serine/threonine-protein kinase STK11 (Homo sapiens) (UniProt Q15831); experiment: Competitive binding affinity to STK11 (unknown origin) at 10 uM in presence of ATP relative to control
T1 sequence (whole entry): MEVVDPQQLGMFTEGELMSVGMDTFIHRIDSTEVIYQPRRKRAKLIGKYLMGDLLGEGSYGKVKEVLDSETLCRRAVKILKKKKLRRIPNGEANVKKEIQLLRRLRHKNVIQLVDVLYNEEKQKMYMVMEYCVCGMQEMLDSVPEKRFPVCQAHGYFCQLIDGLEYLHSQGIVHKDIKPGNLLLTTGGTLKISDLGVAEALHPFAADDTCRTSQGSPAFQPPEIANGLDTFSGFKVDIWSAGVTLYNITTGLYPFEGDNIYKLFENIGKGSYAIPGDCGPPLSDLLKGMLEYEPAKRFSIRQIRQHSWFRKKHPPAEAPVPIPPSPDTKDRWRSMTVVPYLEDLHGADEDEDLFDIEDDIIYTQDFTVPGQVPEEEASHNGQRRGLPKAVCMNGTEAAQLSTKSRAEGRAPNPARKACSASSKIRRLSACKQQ

[6] = target: Serine/threonine-protein kinase ULK3 (Mus musculus) (UniProt Q3U3Q1); experiment: Competitive binding affinity to mouse ULK3 at 10 uM in presence of ATP relative to control
Chain of Serine/threonine-protein kinase ULK3 (Mus musculus) (Q3U3Q1 whole entry): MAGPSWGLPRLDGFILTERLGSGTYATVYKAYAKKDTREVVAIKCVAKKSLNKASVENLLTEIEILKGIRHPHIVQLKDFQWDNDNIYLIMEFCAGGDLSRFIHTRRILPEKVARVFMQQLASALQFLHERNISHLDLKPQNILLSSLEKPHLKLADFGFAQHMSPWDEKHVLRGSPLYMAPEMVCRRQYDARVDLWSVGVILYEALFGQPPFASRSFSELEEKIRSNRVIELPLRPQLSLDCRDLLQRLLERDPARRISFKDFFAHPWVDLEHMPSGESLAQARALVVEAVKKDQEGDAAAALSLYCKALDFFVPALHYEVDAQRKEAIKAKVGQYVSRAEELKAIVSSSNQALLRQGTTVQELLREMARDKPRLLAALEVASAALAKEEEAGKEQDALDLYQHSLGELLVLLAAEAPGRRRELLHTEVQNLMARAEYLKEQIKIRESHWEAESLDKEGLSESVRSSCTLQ

[7] = target: T2, Serine/threonine-protein kinase LATS1 (Homo sapiens) (UniProt O95835); experiment: Competitive binding affinity to LATS1 (unknown origin) at 10 uM in presence of ATP relative to control
T2 sequence (whole entry): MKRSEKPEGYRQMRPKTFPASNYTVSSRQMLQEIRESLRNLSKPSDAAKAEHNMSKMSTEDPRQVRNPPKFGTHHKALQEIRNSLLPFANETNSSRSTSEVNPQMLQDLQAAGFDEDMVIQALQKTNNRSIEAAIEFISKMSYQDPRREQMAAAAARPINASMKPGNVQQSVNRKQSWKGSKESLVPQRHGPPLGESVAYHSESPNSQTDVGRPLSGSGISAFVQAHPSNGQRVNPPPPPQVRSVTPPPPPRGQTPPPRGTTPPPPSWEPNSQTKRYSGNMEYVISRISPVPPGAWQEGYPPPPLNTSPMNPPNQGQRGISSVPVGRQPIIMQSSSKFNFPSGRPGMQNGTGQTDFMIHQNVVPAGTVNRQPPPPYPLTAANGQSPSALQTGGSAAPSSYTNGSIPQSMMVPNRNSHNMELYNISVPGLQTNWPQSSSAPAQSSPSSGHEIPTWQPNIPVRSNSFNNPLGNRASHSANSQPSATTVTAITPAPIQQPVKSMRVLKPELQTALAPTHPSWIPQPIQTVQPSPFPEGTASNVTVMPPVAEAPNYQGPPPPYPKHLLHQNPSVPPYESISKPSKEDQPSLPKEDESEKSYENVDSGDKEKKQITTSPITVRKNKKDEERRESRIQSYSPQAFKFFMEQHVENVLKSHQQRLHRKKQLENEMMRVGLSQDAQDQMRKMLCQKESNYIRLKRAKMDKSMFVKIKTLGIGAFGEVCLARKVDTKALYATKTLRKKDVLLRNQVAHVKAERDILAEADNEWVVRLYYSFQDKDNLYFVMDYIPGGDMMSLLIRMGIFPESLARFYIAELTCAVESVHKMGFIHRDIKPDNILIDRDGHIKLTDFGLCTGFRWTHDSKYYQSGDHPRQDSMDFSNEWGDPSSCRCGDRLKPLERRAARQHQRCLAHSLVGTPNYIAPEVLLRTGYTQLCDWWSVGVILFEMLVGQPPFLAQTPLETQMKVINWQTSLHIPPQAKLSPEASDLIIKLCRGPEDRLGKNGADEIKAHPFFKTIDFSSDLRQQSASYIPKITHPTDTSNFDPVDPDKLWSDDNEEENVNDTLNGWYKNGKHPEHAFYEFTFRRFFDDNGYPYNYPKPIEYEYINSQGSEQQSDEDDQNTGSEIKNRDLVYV

[8] = target: Serine/threonine-protein kinase Nek7 (Homo sapiens, UniProt Q8TDX7); experiment: Competitive binding affinity to NEK7 (unknown origin) at 10 uM in presence of ATP relative to control
Chain of Serine/threonine-protein kinase Nek7 (Q8TDX7 whole entry, looked up): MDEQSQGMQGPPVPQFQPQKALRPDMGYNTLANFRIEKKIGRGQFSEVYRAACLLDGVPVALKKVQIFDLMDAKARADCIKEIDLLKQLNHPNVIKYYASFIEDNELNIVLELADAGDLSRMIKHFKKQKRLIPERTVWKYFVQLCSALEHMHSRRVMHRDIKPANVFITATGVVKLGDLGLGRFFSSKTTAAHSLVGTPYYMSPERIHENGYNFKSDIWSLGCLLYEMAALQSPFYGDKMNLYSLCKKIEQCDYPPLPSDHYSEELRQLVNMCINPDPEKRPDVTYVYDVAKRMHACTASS

[9] = target: Calcium/calmodulin-dependent protein kinase type 1 (Homo sapiens, UniProt Q14012); experiment: Binding affinity to CAMK1 (unknown origin)
Rattus norvegicus = experiment: Cmax in Hanover-Wistar rat at 20 mg/kg, po; assay type: ADME, organism-based; design: dose 20 mg/kg, route oral; settings: in vivo
[10] = target: Mitogen-activated protein kinase 7 (Homo sapiens, UniProt Q13164); experiment: Binding affinity to ERK5 (unknown origin)
[11] = target: Death-associated protein kinase 1 (Homo sapiens, UniProt P53355); experiment: Binding affinity to DAPK1 (unknown origin)
[12] = target: Dual specificity mitogen-activated protein kinase kinase 4 (Homo sapiens, UniProt P45985); experiment: Binding affinity to MEK4 (unknown origin)
[13] = target: Mitogen-activated protein kinase 3 (Homo sapiens, UniProt P27361); experiment: Binding affinity to ERK1 (unknown origin)
Chain of Mitogen-activated protein kinase 3 (P27361 whole entry): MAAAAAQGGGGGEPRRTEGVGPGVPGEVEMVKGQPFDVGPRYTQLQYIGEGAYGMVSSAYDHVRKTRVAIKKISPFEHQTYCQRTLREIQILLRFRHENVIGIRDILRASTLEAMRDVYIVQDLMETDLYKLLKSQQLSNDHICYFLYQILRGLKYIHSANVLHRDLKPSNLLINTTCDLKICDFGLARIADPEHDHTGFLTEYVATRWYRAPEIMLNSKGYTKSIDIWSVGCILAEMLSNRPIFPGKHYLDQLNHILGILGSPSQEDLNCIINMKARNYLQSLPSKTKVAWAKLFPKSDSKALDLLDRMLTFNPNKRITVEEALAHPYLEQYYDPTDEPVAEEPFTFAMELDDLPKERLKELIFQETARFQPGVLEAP

[14] = target: Glycogen synthase kinase-3 beta (Homo sapiens, UniProt P49841); experiment: Binding affinity to GSK3B (unknown origin)
[15] = Half life in Hanover-Wistar rat at 20 mg/kg, po; assay type: ADME, organism-based; design: dose 20 mg/kg, route oral; settings: in vivo
[16] = target: Mitogen-activated protein kinase 10 (Homo sapiens, UniProt P53779); experiment: Binding affinity to JNK3 (unknown origin)
LIM domain kinase 1 = LIM domain kinase 1 (Homo sapiens, UniProt P53667); experiment: Binding affinity to LIMK1 (unknown origin)
[17] = Intrinsic clearance in human liver microsomes measured per mg of protein; assay type: ADME, Microsome; settings: read-out: CLH
[18] = target: Glycogen synthase kinase-3 alpha (Homo sapiens, UniProt P49840); experiment: Binding affinity to GSK3A (unknown origin)
[19] = target: Atypical kinase COQ8B, mitochondrial (Homo sapiens, UniProt Q96D53); experiment: Binding affinity to ADCK4 (unknown origin)
Chain of Atypical kinase COQ8B, mitochondrial (Q96D53 whole entry): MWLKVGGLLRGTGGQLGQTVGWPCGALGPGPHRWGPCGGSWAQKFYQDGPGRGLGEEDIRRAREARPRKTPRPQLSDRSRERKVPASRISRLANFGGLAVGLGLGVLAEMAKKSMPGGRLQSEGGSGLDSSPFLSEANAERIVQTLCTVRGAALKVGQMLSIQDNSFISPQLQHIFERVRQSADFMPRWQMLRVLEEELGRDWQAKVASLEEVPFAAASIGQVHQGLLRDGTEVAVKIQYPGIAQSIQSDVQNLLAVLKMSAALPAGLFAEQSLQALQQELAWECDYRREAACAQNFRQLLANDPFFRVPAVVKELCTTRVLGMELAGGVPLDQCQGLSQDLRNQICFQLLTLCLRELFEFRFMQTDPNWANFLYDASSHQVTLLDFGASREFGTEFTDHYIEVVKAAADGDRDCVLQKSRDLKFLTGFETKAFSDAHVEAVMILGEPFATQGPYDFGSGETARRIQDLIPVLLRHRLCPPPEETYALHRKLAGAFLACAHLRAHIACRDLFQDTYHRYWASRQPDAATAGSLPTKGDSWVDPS

inhibition [1]: 85% | inhibition [2]: < 50% | inhibition (LIM domain kinase 2): 100%
SMILES: O[C@H]1CC[C@H](Nc2nccc(-c3n[nH]c4ccccc34)n2)CC1

inhibition [3]: < 50% | inhibition [4]: < 50% | inhibition [5]: 98% | inhibition [6]: < 50%
SMILES: N[C@H]1CC[C@H](Nc2nccc(-n3nnc4ccccc43)n2)CC1

inhibition [7]: < 50% | inhibition [8]: < 50% | inhibition [2]: < 50% | inhibition (LIM domain kinase 2): 81%
SMILES: O[C@H]1CC[C@H](Nc2nccc(-n3ccc4ccccc43)n2)CC1

inhibition [3]: < 50% | inhibition [4]: < 50% | inhibition [5]: < 50% | inhibition [6]: < 50%
SMILES: O=C([C@H]1CC[C@H](Nc2nccc(-n3nnc4ccccc43)n2)CC1)N1CCOCC1

inhibition [7]: < 50% | inhibition [8]: 93% | inhibition [2]: 74% | inhibition (LIM domain kinase 2): 78%
SMILES: O[C@H]1CC[C@H](Nc2nccc(-n3nnc4ccccc43)n2)CC1

inhibition [7]: < 50% | inhibition [8]: < 50% | inhibition [2]: < 50% | inhibition (LIM domain kinase 2): 76%
SMILES: O[C@H]1CC[C@H](Nc2nccc(-n3ncc4ccccc43)n2)CC1

Kd [9]: 4300 nM | Cmax (Rattus norvegicus): 3680 ng/mL | Kd [10]: 1500 nM | Kd [12]: 390 nM | Kd [13]: 1800 nM | inhibition [8]: > 85% | Kd [14]: 5400 nM | half-life [15]: 2.9 h | Kd [16]: 1.8 nM | Kd (LIM domain kinase 1): 870 nM | microsomal CLint [17]: 30 µL/min/mg | Kd [18]: 1300 nM | Kd [19]: 4800 nM | inhibition (LIM domain kinase 2): > 85%
SMILES: CS(=O)(=O)CCCOc1cccc2c1ccn2-c1ccnc(N[C@H]2CC[C@H](C(=O)N3CCC(O)CC3)CC2)n1
Kd [11]: 380 nM
